Laboratory results: ChEMBL document CHEMBL4041513, “In silico identification, design and synthesis of novel piperazine-based antiviral agents targeting the hepatitis C virus helicase” (Eur J Med Chem, 2017)
pEC50, pIC50, pKd: −log10 of the molar value. The source made the active and inactive calls. The rule behind the calls is not given here.

Tests used:
[1] = Binding affinity to HCV genotype 2A JFH1 protease domain truncated NS3 helicase by fluorescence assay; set-up: species or system Hepatitis C virus JFH-1
In short: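 Intrinsic tryptophan fluorescence titration (ex 280 nm, em 340 nm) of NS3h, the JFH1 genotype 2a NS3 helicase domain without protease, at 100 nM, with compound alone as reference. Intensities corrected for dilution and inner-filter effects, then globally fit to a quadratic binding equation for Kd.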

[2] = Selectivity index, ratio of CC50 for human HuH5.2 cells to EC50 for HCV genotype 1b infected in human HuH5.2 cells with persistent I389luc-ubi-neo/NS3-3'/5.1 replicon
[3] = Inhibition of HCV NS3 helicase ATP hydrolysis activity in presence of poly(U) RNA; set-up: species or system Hepacivirus hominis
In short: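 ATPase run with RNA: 25 mM MOPS pH 6.5, 1.25 mM MgCl2, 15 µM poly(U), 6 nM NS3h, 5 µg/mL BSA, 0.001% Tween 20. Duplicate two-fold compound series from 1 mM to 0.78 µM; normalised to no-inhibitor and no-enzyme controls; IC50 from variable Hill-slope fit. A separate poly(U) titration gave K_RNA, fit assuming unchanged Vmax.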

[4] = Cytotoxicity against human HuH5.2 cells assessed as reduction in cell viability after 72 hrs by MTS assay; format: cell-based, Huh-5-2
In short: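 Huh 5-2 cells carrying the genotype 1b I389luc-ubi-neo/NS3-3'/5.1 replicon were seeded at 6 500 cells/well in medium without Geneticin one day ahead. Compounds (DMSO stock) were added as 1:5 four-step or 1:2 eight-step dilutions for 72 h at 37 °C.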

[5] = tested on: Hepacivirus hominis; test: Inhibition of HCV NS3 helicase ATP hydrolysis activity at 1 mM in absence of poly(U) RNA
[6] = tested on: Hepacivirus hominis; test: Selectivity ratio of inhibition of DNA oligonucleotide binding to HCV NS3 helicase to inhibition of HCV NS3 helicase ATP hydrolysis activity
[7] = tested on: Hepatitis C virus; test: Antiviral activity against HCV genotype 1b infected in human HuH5.2 cells with persistent I389luc-ubi-neo/NS3-3'/5.1 replicon after 72 hrs by luciferase reporter gene assay; format: functional, cell-based, Hepacivirus hominis; conditions: Huh-5-2, 72 h
In short: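 Huh 5-2 cells carrying the genotype 1b I389luc-ubi-neo/NS3-3'/5.1 replicon were seeded at 6 500 cells/well in Geneticin-free DMEM/10% FCS and left overnight. Compounds from DMSO stocks were added in a four-step 1-to-5 series for the first screen or an eight-step 1-to-2 series for dose-response curves, then 72 h at 37 °C. Luciferase luminescence after lysis, as % of untreated controls, gave EC50; mean of ≥2 experiments.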

[8] = Inhibition of DNA oligonucleotide binding to HCV NS3 helicase; set-up: species or system Hepacivirus hominis
In short: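 Compounds run in duplicate two-fold series from 1 mM to 0.78 µM; normalised to no-inhibitor and no-enzyme controls; IC50 by variable Hill-slope dose-response fit.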

[9] = Inhibition of HCV NS3 helicase DNA unwinding activity using fluorescent DNA substrate by molecular beacon assay; set-up: species or system Hepacivirus hominis
In short: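 Molecular beacon unwinding reaction: 25 mM MOPS pH 6.5, 1.25 mM MgCl2, 5% DMSO, 5 µg/ml BSA, 0.01% Tween20, 0.05 mM DTT, 5 nM fluorescent DNA substrate, 12.5 nM NS3h, 1 mM ATP. Duplicate two-fold dilutions spanned 1 mM to 0.78 µM. Data normalised to no-inhibitor and no-enzyme controls; IC50 from variable-slope Hill fit.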

Structure (SMILES)	pKd [1]	Ratio CC50/EC50 [2]	pIC50 [3]	CC50 at 72 h [4] [µM]	inhibition [5]	Selectivity ratio [6]	pEC50 [7]	EC90 [7] [µM]	pIC50 [8]	pIC50 [9]
CC(C)(C)c1ccc(S(=O)(=O)NCCCN2CCN(CCCNS(=O)(=O)c3ccc(-c4ccccc4)cc3)CC2)cc1	6.24	3.7	4.68	4.78	inactive	10	5.89	3.05	3.70	4.05
CC(C)(C)c1ccc(S(=O)(=O)NCCCN2CCN(CCCNS(=O)(=O)c3ccc(C(C)(C)C)cc3)CC2)cc1	–	11.2	3.23	97.2	–	–	5.06	42.9	< 3.00	3.51
O=S(=O)(NCCCN1CCN(CCCNS(=O)(=O)c2ccc(-c3ccccc3)cc2)CC1)c1ccccc1	–	3.5	–	14	–	–	5.40	–	–	< 3.00
CCOC(=O)c1ccc(S(=O)(=O)NCCCN2CCN(CCCNS(=O)(=O)c3ccc(C(=O)OCC)cc3)CC2)cc1	–	>2.8	–	> 160	–	–	4.25	–	–	< 3.00
CC(C)(C)c1ccc(S(=O)(=O)NCCCN2CCN(CCCNS(=O)(=O)c3ccc(C(F)(F)F)cc3)CC2)cc1	–	4.3	–	28.7	–	–	5.18	13.8	–	< 3.00
O=S(=O)(NCCCN1CCN(CCCNS(=O)(=O)c2ccc(Cl)cc2)CC1)c1ccc(Cl)cc1	–	>13.2 - 14	< 3.00	> 182	–	–	4.86 to 4.89	–	< 3.00	< 3.00
O=S(=O)(NCCCCN1CCN(CCCCNS(=O)(=O)c2ccc(Cl)cc2)CC1)c1ccc(Cl)cc1	–	>2.5	–	> 173	–	–	4.18	164	–	3.10
O=S(=O)(NCCCN1CCN(CCCNS(=O)(=O)c2cccc3cccnc23)CC1)c1cccc2cccnc12	–	>4	–	> 172	–	–	4.37	> 172	–	< 3.00
O=C(CCNS(=O)(=O)c1ccc(Cl)cc1)N1CCN(CCCNS(=O)(=O)c2ccc(Cl)cc2)CC1	–	7.4	–	69.1	–	–	5.03	25.9	–	< 3.00
O=S(=O)(NCCCN1CCN(CCCNS(=O)(=O)c2ccc3ccccc3c2)CC1)c1ccc2ccccc2c1	–	10	–	49.9	–	–	5.31	–	–	3.34
CC(C)(C)c1ccc(S(=O)(=O)NCCCN2CCN(C(=O)CCNS(=O)(=O)c3ccc(C(C)(C)C)cc3)CC2)cc1	–	5.4	–	20.8	–	–	5.42	–	–	< 3.00
CC(C)(C)c1ccc(S(=O)(=O)NCCCN2CCN(CCCNS(=O)(=O)c3ccc(Cl)cc3)CC2)cc1	–	4	–	8.77	–	–	5.66	4.96	–	3.51
O=S(=O)(NCCCN1CCN(CCCNS(=O)(=O)c2ccc(-c3ccccc3)cc2)CC1)c1ccc(-c2ccccc2)cc1	–	3.9	–	4.9	–	–	5.92	–	–	3.20
CC(C)(C)c1ccc(S(=O)(=O)NCCCN2CCN(CCNS(=O)(=O)c3ccc(C(C)(C)C)cc3)CC2)cc1	–	3.1	–	5.21	–	–	5.77	–	–	3.77
O=C(O)c1ccc(S(=O)(=O)NCCCN2CCN(CCCNS(=O)(=O)c3ccc(C(=O)O)cc3)CC2)cc1	–	–	–	> 176	–	–	< 3.75	–	–	< 3.00
O=S(=O)(NCCN1CCN(CCNS(=O)(=O)c2ccc3ccccc3c2)CC1)c1ccc2ccccc2c1	–	>8.5	–	> 90.5	–	–	4.97	–	–	3.16
O=C(CCNS(=O)(=O)c1ccc(-c2ccccc2)cc1)N1CCN(CCCNS(=O)(=O)c2ccc(-c3ccccc3)cc2)CC1	–	22.1	–	66.9	–	–	5.52	–	–	< 3.00
O=C(CCNS(=O)(=O)c1ccc(Cl)cc1)N1CCN(C(=O)CCNS(=O)(=O)c2ccc(Cl)cc2)CC1	–	–	< 3.00	> 86.6	–	–	–	–	< 3.00	< 3.00
O=S(=O)(NCCCN1CCN(CCCNS(=O)(=O)c2ccc(C(F)(F)F)cc2)CC1)c1ccc(C(F)(F)F)cc1	–	>25	–	> 162	–	–	5.19	–	–	< 3.00
